Test results: ChEMBL document CHEMBL1153467, “Synthesis and biological evaluation of imidazole derivatives as novel NOP/ORL1 receptor antagonists: exploration and optimization of alternative pyrazole structure” (Bioorg Med Chem Lett, 2009)

Legend:
Nociceptin receptor [1] = molecular target: T1, Nociceptin receptor (Homo sapiens, UniProt P41146); experiment: Displacement of [125I]Tyr14-nociceptin from human ORL1 receptor expressed in CHO cells; assay type: cell-based
Method in brief: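 Competition binding to human ORL1 receptors transfected into CHO cells, with [¹²⁵I][Tyr¹⁴]nociceptin as radioligand; values given as IC₅₀.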

Nociceptin receptor [2] = molecular target: T1, Nociceptin receptor; experiment: Displacement of [125I]Tyr14-nociceptin from human ORL1 receptor expressed in CHO cells at 1 uM; assay type: cell-based
Method in brief: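 Same radioligand displacement at human ORL1 in CHO cells ([¹²⁵I][Tyr¹⁴]nociceptin), but reported as % inhibition of binding at a single 1 μM test concentration.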

MDR1 (human) = experiment: Apparent permeability across pig L-MDR1 cells overexpressing human MDR1; assay type: ADME, cell-based, Sus scrofa; details: LLC-PK1
Method in brief: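 P-gp transporter efflux assay: apparent permeability (Papp) reported in 10⁻⁶ cm/s; efflux expressed as the B–A/A–B ratio, with ratio accuracy considered compromised when Papp <10.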

[3] = Efflux ratio of permeability from basolateral to apical side over apical to basolateral side in pig L-MDR1 cells overexpressing human MDR1
[4] = molecular target: Voltage-gated inwardly rectifying potassium channel KCNH2 (Homo sapiens, UniProt Q12809); experiment: Displacement of [35S]MK499 from human ERG expressed in HEK293 cells overexpressing Ikr channel protein; assay type: cell-based
Nociceptin receptor [5] = molecular target: T1, Nociceptin receptor; experiment: Antagonist activity at human cloned ORL1 receptor expressed in CHO cells assessed as inhibition of nociceptin/orphanin FQ-stimulated [35S]GTPgammaS binding; assay type: functional, cell-based
Method in brief: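 Functional antagonism measured by stimulation of [³⁵S]GTPγS binding to membranes from CHO cells expressing ORL1, run per an earlier published protocol.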

[6] = Metabolic stability in human liver microsomes at 1 uM after 30 mins; assay type: ADME, Microsome; details: read-out: Stability
Method in brief: (§1)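 Parent compound at 1 μM was incubated with human or rat liver microsomes (0.25 mg protein/ml) for 30 min at 37 °C; stability was read out as % parent remaining.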

[7] = Half life in rat at 1 mg/kg, iv; assay type: ADME, organism-based; parameters: dose 1 mg/kg, route intravenous; details: in vivo
[8] = Clearance in rat at 1 mg/kg, iv; assay type: ADME, organism-based; parameters: dose 1 mg/kg, route intravenous; details: in vivo
[9] = Oral bioavailability in rat at 3 mg/kg; assay type: ADME, organism-based; details: in vivo
[10] = Metabolic stability in rat liver microsomes at 1 uM after 30 mins; assay type: ADME, Microsome; details: read-out: Stability; method in brief: as §1

T1 sequence (P41146 whole entry): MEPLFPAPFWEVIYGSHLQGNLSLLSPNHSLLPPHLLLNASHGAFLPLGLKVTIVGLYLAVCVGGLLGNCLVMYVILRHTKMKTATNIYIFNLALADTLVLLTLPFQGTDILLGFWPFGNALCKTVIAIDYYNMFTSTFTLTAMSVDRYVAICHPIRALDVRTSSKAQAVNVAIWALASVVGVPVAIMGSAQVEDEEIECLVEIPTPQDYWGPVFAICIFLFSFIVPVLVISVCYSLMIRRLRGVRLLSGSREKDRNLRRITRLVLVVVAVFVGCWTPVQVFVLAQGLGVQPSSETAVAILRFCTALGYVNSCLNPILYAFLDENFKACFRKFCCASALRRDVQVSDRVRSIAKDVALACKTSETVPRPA
Voltage-gated inwardly rectifying potassium channel KCNH2, sequence (Q12809 whole entry): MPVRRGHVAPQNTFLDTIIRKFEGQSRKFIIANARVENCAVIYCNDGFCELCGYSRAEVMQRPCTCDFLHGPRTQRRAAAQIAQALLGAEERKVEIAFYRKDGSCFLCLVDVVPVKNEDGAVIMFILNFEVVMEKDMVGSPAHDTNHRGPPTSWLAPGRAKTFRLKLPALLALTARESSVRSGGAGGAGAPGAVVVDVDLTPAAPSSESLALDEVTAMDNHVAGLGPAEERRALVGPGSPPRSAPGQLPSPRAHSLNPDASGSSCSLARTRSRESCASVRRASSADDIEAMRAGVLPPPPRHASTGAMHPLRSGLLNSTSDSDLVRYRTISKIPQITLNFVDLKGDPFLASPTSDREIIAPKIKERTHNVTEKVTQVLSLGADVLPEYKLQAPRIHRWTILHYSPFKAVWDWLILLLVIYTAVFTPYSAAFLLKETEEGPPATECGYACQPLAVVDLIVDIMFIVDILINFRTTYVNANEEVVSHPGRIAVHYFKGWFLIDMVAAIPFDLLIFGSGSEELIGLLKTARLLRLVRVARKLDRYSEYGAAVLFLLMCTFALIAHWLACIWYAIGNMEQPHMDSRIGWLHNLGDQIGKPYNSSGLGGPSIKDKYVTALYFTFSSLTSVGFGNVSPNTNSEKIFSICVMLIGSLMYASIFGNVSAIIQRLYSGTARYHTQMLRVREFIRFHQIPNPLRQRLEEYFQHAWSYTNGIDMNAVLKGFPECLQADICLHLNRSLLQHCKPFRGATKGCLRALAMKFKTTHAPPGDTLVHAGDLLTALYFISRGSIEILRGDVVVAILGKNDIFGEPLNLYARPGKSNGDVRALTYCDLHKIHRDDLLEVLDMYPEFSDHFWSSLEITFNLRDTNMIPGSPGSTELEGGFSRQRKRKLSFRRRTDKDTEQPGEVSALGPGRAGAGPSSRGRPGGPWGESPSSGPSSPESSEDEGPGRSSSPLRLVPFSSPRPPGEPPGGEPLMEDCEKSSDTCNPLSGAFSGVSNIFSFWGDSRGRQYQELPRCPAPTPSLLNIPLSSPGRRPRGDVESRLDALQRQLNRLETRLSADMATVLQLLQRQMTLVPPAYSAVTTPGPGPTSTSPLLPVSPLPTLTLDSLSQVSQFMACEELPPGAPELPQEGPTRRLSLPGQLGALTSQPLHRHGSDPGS

Row | SMILES | IC50 (Nociceptin receptor [1]) [nM] | inhibition (Nociceptin receptor [2]) [%] | further results
1 | Clc1ccc(-c2nc(CNC3CCCC3)cn2-c2ccc(Cl)cc2Cl)cc1 | 620 | – | –
2 | Cc1c(CNC2CCCC2)cc(-c2ccc(Cl)cc2Cl)n1-c1ccc(Cl)cc1 | 200 | – | –
3 | Clc1ccc(-c2c(-c3ccc(Cl)cc3Cl)nc(CNC3CCCC3)n2C2CCCCC2)cc1 | > 1000 | 48 | –
4 | Cc1c(CNC2CCCC2)nnn1-c1ccc(F)c(F)c1 | > 1000 | 40 | –
5 | Cc1c(CNC2CCCC2)oc(-c2ccc(Cl)cc2Cl)c1-c1ccc(Cl)cc1 | > 1000 | 25 | –
6 | CC(C)Cn1c(CNC2CCCC2)nc(-c2ccc(Cl)cc2Cl)c1-c1ccc(Cl)cc1 | 540 | – | –
7 | Cc1nn(-c2ccccc2)c(C)c1CNC1CCCC1 | > 1000 | 44 | –
8 | Clc1ccc(-c2nc(CNC3CCCC3)nn2-c2ccc(Cl)cc2Cl)cc1 | > 1000 | 48 | –
9 | Clc1ccc(-c2c(-c3ccc(Cl)cc3Cl)nc(CNC3CCCC3)n2C2CCCC2)cc1 | > 1000 | 43 | –
10 | Clc1ccc(-c2sc(CNC3CCCC3)nc2-c2ccc(Cl)cc2Cl)cc1 | > 1000 | 7 | –
11 | Cc1c(CNC2CCCC2)nc(-c2ccc(Cl)cc2Cl)n1-c1ccc(Cl)cc1 | 28 | – | –
12 | Cc1ccc(-n2c(-c3ncccc3Cl)nc(CNC3CCCC3)c2C(C)C)cn1 | 4.7 | – | Papp (MDR1 (human)): 25 ×10⁻⁶ cm/s; Ratio [3]: 22.9; IC50 (Nociceptin receptor [5]): 9.6 nM; IC50 [4]: 9900 nM
13 | FC(F)(F)Cn1c(CNC2CCCC2)nc(-c2ccc(Cl)cc2Cl)c1-c1ccc(Cl)cc1 | > 1000 | 32 | –
14 | Clc1ccc(-c2oc(CNC3CCCC3)nc2-c2ccc(Cl)cc2Cl)cc1 | > 1000 | 28 | –
15 | Clc1ccc(-c2cc(CNC3CCCC3)nn2-c2ccc(Cl)cc2Cl)cc1 | 130 | – | –
16 | Clc1ccc(-c2c(-c3ccc(Cl)cc3Cl)nc(CNC3CCCC3)n2C2CC2)cc1 | 190 | – | –
17 | Clc1ccc(-c2c(-c3ccc(Cl)cc3Cl)nc(CNC3CCCC3)n2C2CCC2)cc1 | 530 | – | –
18 | Cn1c(CNC2CCCC2)nnc1-c1cc(F)cc(F)c1 | > 1000 | 19 | –
19 | Cc1ccc(-n2c(-c3ncccc3Cl)nc(CNC3CCCC3)c2C)cn1 | 26 | – | –

Further lines, with some results ahead:

Row | IC50 (Nociceptin receptor [1]) [nM] | inhibition (Nociceptin receptor [2]) [%] | SMILES | further results
20 | 160 | – | CCn1c(CNC2CCCC2)nc(-c2ccc(Cl)cc2Cl)c1-c1ccc(Cl)cc1 | –
21 | 11 | – | Cc1nc(CNC2CCCC2)n(C(C)C)c1-c1ccc(Cl)cc1 | Papp (MDR1 (human)): 18.2 ×10⁻⁶ cm/s; Ratio [3]: 1; IC50 [4]: 3200 nM
22 | 850 | – | Cn1c(CNC2CCCC2)nc(-c2ccc(Cl)cc2)c1-c1ccc(Cl)cc1Cl | –
23 | 7.6 | – | COCCc1nc(CN[C@H]2CC[C@@H](F)C2)n(C(C)C)c1-c1ccc(Cl)cc1 | Papp (MDR1 (human)): 28.6 ×10⁻⁶ cm/s; IC50 (Nociceptin receptor [5]): 5.6 nM
24 | 160 | – | FCCn1c(CNC2CCCC2)nc(-c2ccc(Cl)cc2Cl)c1-c1ccc(Cl)cc1 | –
25 | 33 | – | CC(C)n1c(CNC2CCCC2)nc(-c2ccc(Cl)cc2Cl)c1-c1ccc(Cl)cc1 | –
26 | 500 | – | FC(F)Cn1c(CNC2CCCC2)nc(-c2ccc(Cl)cc2Cl)c1-c1ccc(Cl)cc1 | –
27 | 9.1 | – | Cc1ccc(-n2c(-c3ncccc3Cl)nc(CN[C@H]3CC[C@@H](F)C3)c2C)cn1 | Papp (MDR1 (human)): 16.8 ×10⁻⁶ cm/s; IC50 (Nociceptin receptor [5]): 3.7 nM
28 | 160 | – | CCC(CC)n1c(CNC2CCCC2)nc(-c2ccc(Cl)cc2Cl)c1-c1ccc(Cl)cc1 | –
29 | 1.4 | – | Cc1ccc(-n2c(-c3ncccc3Cl)nc(CN[C@H]3CC[C@@H](F)C3)c2C(C)C)cn1 | Papp (MDR1 (human)): 24.1 ×10⁻⁶ cm/s; Ratio [3]: 21.8; IC50 (Nociceptin receptor [5]): 2.3 nM; IC50 [4]: 15000 nM
30 | > 1000 | 26 | CC(C)(C)n1c(CNC2CCCC2)nc(-c2ccc(Cl)cc2Cl)c1-c1ccc(Cl)cc1 | –
31 | 8.6 | – | Cc1nc(CN[C@H]2CC[C@@H](F)C2)c(C(C)C)n1-c1cc(F)cc(F)c1 | Papp (MDR1 (human)): 34 ×10⁻⁶ cm/s; Ratio [3]: 3.2; IC50 (Nociceptin receptor [5]): 4.5 nM; IC50 [4]: 34000 nM
32 | 520 | – | Cn1c(CNC2CCCC2)nc(-c2ccc(Cl)cc2Cl)c1-c1ccc(Cl)cc1 | –
33 | 96 | – | FCC(CF)n1c(CNC2CCCC2)nc(-c2ccc(Cl)cc2Cl)c1-c1ccc(Cl)cc1 | –
34 | 3.2 | – | CCc1c(CN[C@H]2CC[C@@H](F)C2)nc(-c2ncccc2Cl)n1-c1ccc(C)nc1 | remaining at 0.5 h, 1 µM [6]: 85%; Papp (MDR1 (human)): 20.6 ×10⁻⁶ cm/s; half-life [7]: 30 min; clearance [8]: 114 mL/min/kg; bioavailability [9]: 10%; remaining at 0.5 h, 1 µM [10]: 82%; Ratio [3]: 19.7; IC50 (Nociceptin receptor [5]): 2.3 nM; IC50 [4]: 15000 nM
